In the library only some 1% were active in any assay of this set; here they are far more common.
Xi reactivation = activators of X-chromosome reactivation in mouse fibroblasts; XiGFP mouse fibroblasts, % GFP-positive cells imaging, 3 d; cells co-treated with 5-aza-dC sensitizer; scaled so ellipticine positive control = 100%; activation, % at 7.58 µM; 360,000 compounds, 0.055% hits; AID 743238;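 active = mean normalized replicate activation at least 10% and every replicate at or above 10%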;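 also: 0% = median of on-plate neutral control wells and 100% = ellipticine 6 µM median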
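System: XiGFP fibroblasts, SV40-immortalized. Medium: DMEM plus 5-aza-dC sensitizer. Doses: single point. Timing: 3 d treatment, 15 min room-temperature fixation. Control set: ellipticine 6 µM.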
CaV13 FRET inh = Disruptors of the CACNA1D IQ motif to Ca2+-dependent inactivation inhibitor domain association, primary screening, Förster resonance energy transfer in intact living …; 340,000 compounds, 0.098% hits; AID 743397; inhibition, % at 12.3 µM; HEK cells, CFP/YFP FRET ICDI-IQ, plate reader, 10 min; percent FRET-ratio fall versus neutral wells;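 active = mean replicate inhibition of at least 30% and at least 1% of replicates passing that level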;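 also: 0% = median of the neutral control wells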
GAA850 FXN act = increases GAA850 frataxin promoter reporter activity; 360,000 compounds, 0.56% hits; activation, % at 6 µM; HEK293 lucGAA850 FXN promoter luciferase reporter, 24 h; percent of 10 µM SAHA response;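 active = activation above the average of all compounds screened plus 3 SD, cutoff fixed separately per campaign, cut at about 7.5% in these data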;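 also: 0% = DMSO wells and 100% = 10 µM SAHA wells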
INS-1E GSIS act = GLuc luminescence reporter in INS-1E cells, primary screen for activators of glucose-dependent secretion of insulin; activation, % at 16.6 µM; 370,000 compounds, 0.61% hits; INS-1E GLuc reporter insulin secretion, 2-3 h; AID 743287;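 active = lowest replicate activation of at least 40%, so every replicate reaches that level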;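 also: 0% = median of neutral control wells and 100% = median of IBMX positive control wells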
GAA30 FXN cntr = counter-screen for GAA850 frataxin promoter activators: GAA30 promoter activation; shares compounds with GAA850 FXN act; HEK293 lucGAA30 FXN promoter luciferase, 24 h; DMSO = 0%, 5 µM ipriflavone = 100%; activation, % at 6 µM; 1,900 compounds, 66% hits; AID 588350;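 active = mean activation above the mean of solvent-only control wells plus 3 SD, cut at about 22% in these data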;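 also: counterscreen of GAA850 promoter hits where activity marks nonselective or luminescence artifacts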
GAA850 confirm = confirmation of GAA850 frataxin (FXN) promoter activators; shares compounds with GAA850 FXN act; HEK293 lucGAA850 FXN promoter luciferase reporter, 24 h; 100% = activation by SAHA; activation, % at 6 µM; 1,900 compounds, 86% hits; AID 588351;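 active = mean activation above a set limit taken from the primary screen, cut at about 8% in these data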;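 also: 0% = DMSO wells and 100% = 10 µM SAHA wells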
An asterisk follows results filed as active.

For COC(=O)[C@@H]1[C@@H](C#N)C2(c3ccccc3-c3ccccc32)N(c2ccc(Cl)cc2)N1C#N the results were CaV13 FRET inh -2, GAA850 FXN act 12*, GAA30 FXN cntr -16 and GAA850 confirm 19*.
`S=C(Nc1ccc(Cl)cc1)c1nc2ccccc2[nH]1` gave Xi reactivation 0, CaV13 FRET inh -5, GAA850 FXN act 7.8*, INS-1E GSIS act -24, GAA30 FXN cntr 113* and GAA850 confirm 33*.
`Cc1ccc(OCCCCNC(C)c2ccccc2)c(C)c1` (configuration not stated) gave Xi reactivation 0, CaV13 FRET inh -2, GAA850 FXN act 7.7*, INS-1E GSIS act -2, GAA30 FXN cntr 24* and GAA850 confirm 8.8*.
`Cc1cc(C)nc(SCC(=O)N/N=C\C(Br)=C\c2ccccc2)n1` gave Xi reactivation 0, CaV13 FRET inh -9, GAA850 FXN act 0 and INS-1E GSIS act 4.
`N/C(=N\OC(=O)c1ccccc1Br)c1ccc([N+](=O)[O-])cc1` gave Xi reactivation 0, CaV13 FRET inh -19, GAA850 FXN act 3 and INS-1E GSIS act -1.
CN(C)CC(=O)Nc1ccc2c(c1)[C@@H]1C[C@H](CC(=O)NCc3cc(F)ccc3F)O[C@H](CO)[C@@H]1O2 was read as Xi reactivation 0 and INS-1E GSIS act 14.
CC(C)=CCC/C(C)=C/C=N/NC(=O)c1ccccc1[N+](=O)[O-] was read as CaV13 FRET inh -6, GAA850 FXN act 8.6*, GAA30 FXN cntr 17 and GAA850 confirm 5.
Screening COc1ccc(N=Nc2ccc(O)c3ncccc23)cc1 returned Xi reactivation 1, CaV13 FRET inh -2, GAA850 FXN act 4 and INS-1E GSIS act 2.
`COc1ccc(C(CC(=O)c2ccc(C)cc2)C(C#N)C#N)cc1OC` (configuration not stated) gave CaV13 FRET inh -9, GAA850 FXN act 8.0*, INS-1E GSIS act -6, GAA30 FXN cntr 39* and GAA850 confirm 38*.
For C[C@@H]1CN([C@H](C)CO)C(=O)CCCn2nncc2CO[C@H]1CN(C)S(=O)(=O)c1ccccc1C#N the results were Xi reactivation 0 and INS-1E GSIS act 10.
`C[C@@H]1CCCCO[C@@H](CN(C)S(=O)(=O)c2cccs2)[C@@H](C)CN([C@H](C)CO)C(=O)c2cc(NC(=O)Nc3ccccc3)ccc2O1` gave Xi reactivation 0 and INS-1E GSIS act 45.
Screening COc1cc(C(=O)ON=C2C=C(C)C(=O)C(C)=C2)cc(OC)c1OC returned Xi reactivation 0, CaV13 FRET inh -15, GAA850 FXN act 2 and INS-1E GSIS act 36.
`O=S(=O)(c1ccc(-c2csc(Nc3ccc(F)cc3)n2)cc1)N1CCCC1` gave Xi reactivation 0, CaV13 FRET inh -5, GAA850 FXN act -3 and INS-1E GSIS act -2.
Screening COC(=O)c1ccc(NC(=O)CSC2=NCCN2)cc1 returned Xi reactivation 1, CaV13 FRET inh -5, GAA850 FXN act 10.0*, INS-1E GSIS act 18, GAA30 FXN cntr 34* and GAA850 confirm 16*.
Screening c1ccc(Cn2cnc3ccccc32)cc1 returned GAA850 FXN act 11*, GAA30 FXN cntr 120* and GAA850 confirm 44*.
`CCCNC(=O)N(C)C[C@@H]1Oc2ncc(C#CCc3ccccc3)cc2C(=O)N([C@@H](C)CO)C[C@@H]1C` gave Xi reactivation 0 and INS-1E GSIS act -22.
`Cc1c(C(=O)OCCOC(C)C)[nH]c2c1C(=O)CC(C)(C)C2` gave Xi reactivation 0, CaV13 FRET inh 2, GAA850 FXN act 10.0*, INS-1E GSIS act 0, GAA30 FXN cntr 35* and GAA850 confirm 13*.
COc1ccccc1Nc1nc(Cl)c(C=O)s1 was read as Xi reactivation 0, CaV13 FRET inh -31, GAA850 FXN act 11*, INS-1E GSIS act -1, GAA30 FXN cntr 53* and GAA850 confirm 47*.
Screening C[C@@H]1CCCCO[C@@H](CN(C)CC2CCCCC2)[C@H](C)CN([C@H](C)CO)C(=O)c2cc(NS(=O)(=O)c3cn(C)cn3)ccc2O1 returned Xi reactivation -1 and INS-1E GSIS act 7.
NC(CCc1ccccc1)c1csc(NC(=O)Nc2ccccc2Oc2ccccc2)n1 (configuration not stated) was read as Xi reactivation 0, CaV13 FRET inh -6, GAA850 FXN act 11*, INS-1E GSIS act -6, GAA30 FXN cntr 9 and GAA850 confirm 16*.
For COc1ccc(-c2csc(N(CC(C)C)C(=O)c3ccco3)n2)cc1 the results were Xi reactivation 0, CaV13 FRET inh -4, GAA850 FXN act 2 and INS-1E GSIS act -8.
For O=C(c1ccccc1)N1C[C@@H]2[C@H](c3ccccc31)[C@@H](CO)N2S(=O)(=O)c1ccccc1 the results were Xi reactivation 0 and INS-1E GSIS act 1.
Screening CCCn1c(SCc2ccc(Cl)cc2)nc2c1c(=O)[nH]c(=O)n2C returned CaV13 FRET inh 0, GAA850 FXN act 9.3*, INS-1E GSIS act 13, GAA30 FXN cntr 10 and GAA850 confirm 15*.
O=C(NC12CC3CC(CC(C3)C1)C2)c1cc([N+](=O)[O-])ccc1N1CCOCC1 was read as Xi reactivation 0, CaV13 FRET inh -2, GAA850 FXN act 10*, INS-1E GSIS act 17, GAA30 FXN cntr 17 and GAA850 confirm 10*.
Cc1ccccc1NC(=S)c1nc2ccccc2[nH]1 was read as Xi reactivation 0, CaV13 FRET inh -3 and GAA850 FXN act 6.
`CN(C)c1ccc(O)c2c1CC1CC3[C@@H](N(C)C)C(=O)C(C(N)=O)=C(O)[C@]3(O)C(=O)C1=C2O` (some centres not stated) gave Xi reactivation 0, CaV13 FRET inh -5, GAA850 FXN act 15*, INS-1E GSIS act -3, GAA30 FXN cntr 29* and GAA850 confirm 10*.
CN(c1ccc(C(=O)Nc2ccc3c(c2)OCCO3)cc1)S(C)(=O)=O was read as GAA850 FXN act 9.2*, INS-1E GSIS act 23, GAA30 FXN cntr 93* and GAA850 confirm 29*.
For O=C(N/N=C/C(Br)=C/c1ccccc1)C1CC1 the results were Xi reactivation 0, CaV13 FRET inh 5, GAA850 FXN act 8.2*, GAA30 FXN cntr 81* and GAA850 confirm 31*.
`CCN1CCN(c2cc(C)c3cc(NC(=S)NCCN(C)C)ccc3n2)CC1` gave Xi reactivation 0, CaV13 FRET inh -2, GAA850 FXN act -2 and INS-1E GSIS act 0.
Cc1c(C(=O)OCCOC(C)C)[nH]c2c1C(=O)CC(c1ccco1)C2 (configuration not stated) was read as GAA850 FXN act 0.
